# Experimental data published in paper PMC10464600 (ACS chemical biology, 2022).
# Tests used:
# [1] = test system: 1483 HNSCC cells; assay: Cell imaging assay, fluorescence microscopy; assay type: cell-based
# How it was run: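 1483 HNSCC cells in HBSS/Tyrode's, grown to 50% confluency, given 200 nM probe for 0.25 h at 37 °C, washed three times, imaged (propidium iodide filter, 0.5 s exposure, gain 2) at 0.5 and 3 h post-addition. Intensity read at 586/607 nm. Triplicates; Welch-corrected unpaired t test, error as standard error.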
# [2] = target: T1, COX-2 in 1483 HNSCC cells (Homo sapiens, UniProt P35354); assay: Cell-based COX-2 inhibition assay in intact 1483 HNSCC cells; details: read-out: IC50, cellular COX-2 inhibition
# T1 sequence (P35354 18-604): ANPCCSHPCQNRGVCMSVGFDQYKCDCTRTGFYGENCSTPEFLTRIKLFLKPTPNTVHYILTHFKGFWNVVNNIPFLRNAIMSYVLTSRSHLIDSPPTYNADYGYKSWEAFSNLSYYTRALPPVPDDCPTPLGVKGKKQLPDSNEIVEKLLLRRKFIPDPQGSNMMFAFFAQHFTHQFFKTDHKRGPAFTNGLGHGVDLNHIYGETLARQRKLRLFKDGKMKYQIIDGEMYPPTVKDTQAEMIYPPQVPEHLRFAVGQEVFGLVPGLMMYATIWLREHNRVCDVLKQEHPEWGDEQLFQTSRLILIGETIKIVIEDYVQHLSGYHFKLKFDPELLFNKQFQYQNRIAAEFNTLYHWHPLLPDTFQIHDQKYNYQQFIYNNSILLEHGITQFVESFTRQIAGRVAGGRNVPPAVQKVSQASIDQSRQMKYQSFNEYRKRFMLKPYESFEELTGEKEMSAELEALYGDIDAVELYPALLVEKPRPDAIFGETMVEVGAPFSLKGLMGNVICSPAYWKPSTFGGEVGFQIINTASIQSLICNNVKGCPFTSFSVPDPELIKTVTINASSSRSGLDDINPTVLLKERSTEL
# [3] = Photophysical properties; assay type: physicochemical
# How it was run: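 Samples were diluted to 1 μM and scanned on a photon-counting fluorometer in a 10 x 4 mm cuvette at 25 °C, with excitation/emission spectra recorded in triplicate. Quantum yield was taken relative to a reference fluorophore standard. Extinction coefficient came from absorbance spectra (10 mm pathlength) at 10, 8, 6, 4 and 2 μM dilutions.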
# [4] = target: T2, mCOX-2 (Mus musculus, UniProt Q05769); assay: Purified COX-2 isozyme inhibition, TLC assay with [1-14C]arachidonic acid; assay type: biochemical; details: read-out: IC50, inhibition of COX-2, 14C-arachidonic acid substrate
# T2 sequence (Q05769 18-604): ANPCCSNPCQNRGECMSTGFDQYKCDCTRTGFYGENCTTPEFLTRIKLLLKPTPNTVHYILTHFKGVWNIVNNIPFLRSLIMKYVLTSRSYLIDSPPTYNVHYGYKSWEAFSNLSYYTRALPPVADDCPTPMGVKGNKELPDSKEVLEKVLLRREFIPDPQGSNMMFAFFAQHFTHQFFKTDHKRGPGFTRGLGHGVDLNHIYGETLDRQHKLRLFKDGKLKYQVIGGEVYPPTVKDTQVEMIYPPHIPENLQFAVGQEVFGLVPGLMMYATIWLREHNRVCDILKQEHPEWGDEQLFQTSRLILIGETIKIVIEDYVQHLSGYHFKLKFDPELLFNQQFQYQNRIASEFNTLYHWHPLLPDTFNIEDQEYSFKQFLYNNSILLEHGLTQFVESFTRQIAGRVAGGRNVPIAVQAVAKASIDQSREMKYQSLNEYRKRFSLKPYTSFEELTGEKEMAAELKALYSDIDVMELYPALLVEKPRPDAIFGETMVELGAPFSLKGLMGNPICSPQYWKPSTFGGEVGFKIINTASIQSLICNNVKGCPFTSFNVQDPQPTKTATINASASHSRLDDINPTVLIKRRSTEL
# [5] = test system: COX-2 and ROS in carrageenan-induced inflamed footpad; assay: Fluorescence imaging of carrageenan-induced footpad inflammation; assay type: in vivo, C57BL/6 mice
# [6] = In vivo pharmacokinetic assay, plasma concentration by LC-MS; details: CD-1 mice, 10 mg/kg i.p.
# [7] = test system: ROS in carrageenan-induced inflamed footpad; assay: Chemiluminescence imaging of ROS in carrageenan-induced footpad inflammation; assay type: in vivo, C57BL/6 mice; details: luminol 5 mg/kg i.v.
# [8] = 200 nM, 1483 HNSCC cells, after washout
compound,measurement,setting,value
fluorocoxib Q-H [FQ-H],fluorescence labeling of 1483 HNSCC cells,"[1]; fluorocoxib Q-H alone, after repetitive washing",strong perinuclear fluorescence
same,IC50,[2],260 nM
same,extinction coefficient (ε),[3]; at 586 nm,44 mM⁻¹ cm⁻¹
same,quantum yield (Φfl),[3]; at 607 nm,0.90
same,IC50,[4],240 nM
"Cc1ccc(-c2cc(C(F)(F)F)nn2-c2ccc(S(N)(=O)=O)cc2)cc1 [celecoxib, reference compound]",effect of preincubation on fluorocoxib Q-H labeling of 1483 HNSCC cells,[1]; pretreatment before fluorocoxib Q-H,blocked
fluorocoxib Q [FQ],"fold increase in fluorescence, inflamed over non-inflamed footpads","[5]; 5 mg/kg i.p., imaging 24 h post-injection, average",9 fold
same,fluorescence in inflamed footpad (mean ± sd),"[5]; 5 mg/kg i.p., imaging 24 h post-injection, n = 8, p < 0.001",7.84x10^8 ± 1.25x10^8
same,background signal in non-inflamed footpad,"[5]; wild-type C57BL/6 mice, FQ versus CF3-FA",extremely low background signal
same,plasma half-life,[6],exceeds 24 h
same,cell fluorescence at 0.5 h post-addition,[1]; [8],low fluorescence intensity
same,cell fluorescence at 3 h post-addition,[1]; [8],strong fluorescence
same,IC50,[2],280 nM
same,extinction coefficient (ε),[3]; at 586 nm,< 0.4 mM⁻¹ cm⁻¹
same,quantum yield (Φfl),[3]; at 607 nm,< 0.19
same,IC50,[4],330 nM
"COc1ccc2c(c1)c(CC(=O)NCCCCNC(=O)c1ccc(C3=c4cc5c6c(c4Oc4c3cc3c7c4CCCN7CCC3)CCC[N+]=6CCC5)c(C(=O)O)c1)c(C)n2C(=O)c1ccc(Cl)cc1 [FA, fluorocoxib A, reference compound]",extinction coefficient (ε),[3]; at 579 nm,45 mM⁻¹ cm⁻¹
same,quantum yield (Φfl),"[3]; at 602 nm, FA used as standard for comparison",0.93
Nc1cccc2c(=O)[nH][nH]c(=O)c12 [luminol],"fold luminescence, inflamed versus control footpads",[7],12 fold
same,chemiluminescence emission in inflamed footpads (mean ± sd),"[7]; 6 h after carrageenan, n = 8, p < 0.0004",1251.5 ± 94.9
